DNMT1 inh – blocks human DNA methyltransferase DNMT1. P26358. inhibition (reported as % activation of signal), % at 10 µM. DNMT1 molecular beacon, Hinp1I cleavage, fluorescence. 360,000 tested, 0.83% active. AID 588458; in the data active = inhibition above about 50%
STEP block – STEP (human) phosphatase inhibition | P54829 | 360,000 tested, 0.25% active | recombinant STEP, OMFP fluorogenic substrate, fluorescence | inhibition, % at 20 µM | AID 588621;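 active = inhibition at 20 µM, scaled per plate between control wells, above about 37%, limit read from the data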;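 also: 0% = DMSO with enzyme and substrate and 100% = substrate only without enzyme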
Target sequence (P54829 whole entry, looked up): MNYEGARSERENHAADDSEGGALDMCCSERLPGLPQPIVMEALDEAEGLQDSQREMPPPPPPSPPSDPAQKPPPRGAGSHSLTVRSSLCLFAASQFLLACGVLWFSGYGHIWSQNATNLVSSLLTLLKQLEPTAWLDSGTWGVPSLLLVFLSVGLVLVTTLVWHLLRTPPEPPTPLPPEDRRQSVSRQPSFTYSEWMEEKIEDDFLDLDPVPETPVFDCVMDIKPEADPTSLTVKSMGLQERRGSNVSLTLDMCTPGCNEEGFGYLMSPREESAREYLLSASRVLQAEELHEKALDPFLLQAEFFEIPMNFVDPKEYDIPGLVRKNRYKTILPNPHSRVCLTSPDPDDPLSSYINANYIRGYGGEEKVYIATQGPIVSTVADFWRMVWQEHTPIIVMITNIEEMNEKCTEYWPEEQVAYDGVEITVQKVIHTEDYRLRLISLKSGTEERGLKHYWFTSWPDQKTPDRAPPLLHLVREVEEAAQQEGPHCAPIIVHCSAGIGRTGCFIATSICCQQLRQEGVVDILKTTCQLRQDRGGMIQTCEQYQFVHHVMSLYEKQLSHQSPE
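Assay system: isolated STEP enzyme. Buffer or medium: pH 6.0 Bis-Tris with DTT and Tween 20. Also added: fluorogenic phosphatase substrate OMFP at 25 µM final. Dosing: 20 µM, 1% DMSO. Timing: 20 min reaction, room temperature, in the dark. Measured by: fluorescence intensity, excitation 480 nm, emission 540 nm. Evaluation: normalized % inhibition.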
SUMO1 PPI mod – SUMO1-SIM interaction modulation; P63165; SUMO1 binding to a labelled peptide, TR-FRET, 1 h; inhibition, % at 20 µM; 360,000 tested, 0.33% active; in the data active = inhibition above about 37%
LMPTP block – blocks human LMPTP phosphatase | P24666 | recombinant LMPTP-A, OMFP fluorogenic substrate, fluorescence intensity | 360,000 tested, 0.22% active | inhibition, % at 20 µM | AID 651560;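 active = compounds that cut the enzyme signal by at least half of the control window in the single-dose screen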;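 also: plate controls were DMSO wells with enzyme plus substrate for no effect and substrate without enzyme for full effect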
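Test system: LMPTP-A, protein tyrosine phosphatase of low molecular weight; Input: 0.625 nM enzyme; Incubation: 50 min dark incubation at room temperature; Signal: endpoint fluorescence intensity from OMFP dephosphorylation; Read-out basis: % inhibition versus control wells.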
Scp1 inh – inhibitors of human Scp-1 phosphatase; Q9GZU7; Recombinant Scp1, phosphopeptide, malachite green phosphate absorbance; inhibition, % at 20 µM; 340,000 tested, 0.88% active;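 active = inhibition above about 50% at 20 µM, limit read from the data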;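 also: plate controls were DMSO wells with enzyme for no effect and wells lacking enzyme for full effect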
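Test system – truncated SCP-1 phosphatase (76-261aa) · Reagent – Phosphorylated 17-residue peptide substrate · Incubation – 45 min room-temperature reaction, 5 min colour, 30 min stabiliser · Detection – colorimetric phosphate reagent with accelerator and stabiliser, absorbance at 630 nm · Measure – % inhibition at 20 µM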
NadD block – blocks S. aureus nicotinate mononucleotide adenylyltransferase. 360,000 tested, 0.78% active. inhibition, % at 20 µM. purified NadD enzyme, colorimetric absorbance read-out; in the data active = inhibition above about 26%
Active calls of the source: *; . = no result shown. In the library only some 2.4% were active in any assay of this set; here they are far more common.

SMILES	DNMT1 inh	STEP block	SUMO1 PPI mod	LMPTP block	Scp1 inh	NadD block
Cc1nc(/N=C(\N)NC(=O)c2ccccc2)nc2ccccc12	0	-1	2	1	6	3
Cc1nc2cc(NC(=O)c3ccc(Br)s3)ccc2s1	-4	41*	-1	3	7	-10
C/C(=N/N=C(/N)SCc1ccccc1)C(C)(C)C	-2	-3	1	-3	-3	-4
C=CCNc1sc(C(=O)c2ccccc2)c(N)c1-c1nc2ccccc2s1	-9	-1	-17	0	2	12
CCOC(=O)C1=C(C)N(CCO)C(=O)NC1c1cccc(O)c1 (centres undefined)	2	1	0	0	-11	-1
C=CCc1cccc2cc(C(=O)Nc3ccc(S(=O)(=O)Nc4nnc(CC)s4)cc3)c(=O)oc12	8	91*	5	1	101*	50*
CCc1ccc(Nc2n[n+](-c3ccccc3)c(-c3ccc(N(CC)CC)cc3)s2)cc1	68*	-5	-71	4	9	28
N=c1n(CCN2CCCCC2)c2ccccc2n1CC(=O)c1cccc([N+](=O)[O-])c1	1	-3	-11	3	-8	-3
Cc1cc(C(=O)N/N=C/c2cc(N=Nc3ccccc3)ccc2O)n[nH]1	5	6	-6	6	64*	8
CCCCN(C(=O)c1cc(S(=O)(=O)N2CCCCCC2)ccc1OC)c1ccccc1	-2	3	60*	2	-7	0
CCc1cc(C(=O)N=Nc2c(O)[nH]c3c(Br)cc(Br)cc23)c2ccccc2n1	-40	-3	-6	2	8	54*
CCn1cc(C(=O)O)c(=O)c2cnc(N3CCN(C(=S)NC(=O)c4ccc(F)c(F)c4)CC3)nc21	1	4	19	43	19	9
COc1cc(C2c3c(-c4cc(Cl)c(C)cc4O)n[nH]c3C(=O)N2Cc2cccnc2)ccc1O (centres undefined)	-7	0	11	4	-12	14
Cc1cc(/C=C2/SC(=S)N(c3cccc(Cl)c3)C2=O)c(C)n1-c1cccnc1	-12	2	-11	4	1	30*
CC1(C)CC(NNCCC#N)=CC(=[N+]2CCCC2)C1	1	-5	-2	0	-7	3
O=C1NC(=S)S/C1=C\C=C\c1ccc([N+](=O)[O-])o1	91*	66*	97*	82*	87*	24
COc1ccc(Cl)cc1C(=O)NNC(=O)c1nn(C)c(=O)c2ccccc12	1	-1	-6	-2	-9	2
COc1cc([N+](=O)[O-])cc(/C=N/NC(=O)c2ccc(NC(=O)c3ccc(C)cc3)cc2)c1O	-2	6	1	11	-9	82*
CC[n+]1c(/C=C/N(C)c2ccccc2)n(-c2ccccc2)c2ccc(-c3nc4ccccc4s3)cc21	-1	10	-84	83*	32	32*
CCN(CC)CCOC(=O)c1ccc(N/C=C(/C#N)c2nc(-c3ccc4c(c3)OCO4)cs2)cc1	-67	86*	65*	22	8	24
Cc1ccc(C(=O)Oc2ccc(/C=C3\C(=N)N4N=C(N5CCOCC5)SC4=NC3=O)cc2)cc1	5	0	14	2	11	40*
Cc1coc2c1C(=O)C(=O)c1c-2ccc2c1CCCC2(C)C	52*	3	9	9	-4	33*
COc1ccc(N=C2NC(=O)/C(=C\C=C\c3ccccc3)S2)cc1	3	1	0	0	-2	26*
COc1ccccc1C(=O)N/N=C(\C)c1ccc(NC(=O)Cc2ccccc2)cc1	-4	1	44*	-2	1	7
O=C(CSc1nnc(-c2ccco2)o1)c1ccccc1	1	5	1	1	-2	0
SMILES	DNMT1 inh	STEP block	SUMO1 PPI mod	LMPTP block	Scp1 inh	NadD block
OC1(c2ccc(OC(F)F)cc2)CSC(=Nc2cccnc2)N1C1CC1 (centres undefined)	-2	2	-2	0	0	7
CCn1c(SCC(=O)c2ccc(Cl)cc2)nnc1-c1ccoc1C	0	1	39*	-1	-2	14
Cc1ccc([C@@H]2[C@@H]3C(=O)N(C)C(=O)[C@@H]3[C@]3(C)C(=O)N(CC4CC4)CC(=O)N23)o1	1	-4	4	-1	7	-1
O=S(=O)(NCC(O)COCc1ccco1)c1cccs1 (centres undefined)	8	2	2	0	65*	-6
Cc1noc(C)c1C(=O)OCC(=O)N(C)C1CCS(=O)(=O)C1 (centres undefined)	1	1	3	-2	1	-6
Cn1c(=O)c2c(-c3ccccc3)n(CCCN3CCOCC3)cc2n(C)c1=O	0	-1	0	-6	1	9
O=C1C=C(O)c2c(O)cc(O)c(O)c2C1=O	12	95*	12	76*	47	12
CNc1nc(NC)c2cn[nH]c2n1	0	-2	-2	63*	-8	2
O=C(O)c1ccccc1NS(=O)(=O)c1ccc(N/N=C/c2cccc(O)c2O)c([N+](=O)[O-])c1	11	34	37	69*	88*	19
N#C/C(=C\C=C\c1ccccc1)c1nc(-c2ccc3c(c2)OCO3)cs1	4	-8	-11	2	-8	8
CCOC(=O)C1=C(C)Nc2ccccc2N=C1NC(=O)c1cccc(S(=O)(=O)NCc2ccccc2)c1	-7	-1	3	0	-11	-1
COc1ccc(OC)c(-c2cc(C(=O)Nc3c(C)n(C)n(-c4ccccc4)c3=O)no2)c1	0	1	-2	0	0	-1
Cc1ncc(CO)c(/C=N/NC(=S)Nc2cccc(Cl)c2)c1O	-27	64*	21	5	-5	12
Cc1ccc(C)c(-c2cc(C(=O)NC3CC3)c3ccccc3n2)c1	1	0	-1	-1	-2	6
CC1CCN(Cc2c(C(=O)N/N=C/c3cc(Br)ccc3O)nnn2-c2nonc2N)CC1	42	3	21	1	-10	33*
CCCCC(=O)Nc1ccc(NC(=O)C2CC2)nc1	5	-2	57*	-1	-4	-4
O=C(Nc1ccc(OC(F)(F)F)cc1)Nc1cccnc1	4	-2	1	1	-15	-1
COc1ccc2ncccc2c1Cc1c(OC)ccc2ncccc12	2	1	-13	56*	-5	1
CCn1cc(C(=O)O)c(=O)c2cnc(N3CCN(C(=S)NC(=O)c4ccc(Cl)cc4Cl)CC3)nc21	2	3	12	51*	-6	-4
O=C(NC1(O)C(=O)c2ccccc2C1=O)c1ccc(C(F)(F)F)cc1	61*	2	7	4	3	-3
COc1ccc(S(=O)(=O)N2CCCC2CNC(=O)C(=O)Nc2ccc(C)cc2)cc1 (centres undefined)	-3	-2	8	0	-9	-2
Cc1cc2cc(CNC(=O)c3ccc4c(c3)OCO4)ccc2n1C	-5	0	-22	55*	-1	18

Screens: PubChem, Sanford-Burnham Center for Chemical Genomics
